Consider 29 molecules from ChEMBL document CHEMBL1147825, “2H-benzimidazole 1,3-dioxide derivatives: a new family of water-soluble anti-trypanosomatid agents” (J Med Chem, 2006).

Usually IC50 stands for the point on the concentration scale where inhibition reaches its midpoint. A lower IC50 goes with inhibition by little substance.

Experiment [1] concerns J774. Kind of experiment: Cytotoxicity against mouse J774 macrophage at 40 uM. It counts as functional. Put shortly: (§1)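 J774 macrophages in RPMI 1640 with 20% heat-inactivated FCS, attached 24 h at 37°C in 5% CO2, then exposed to compound for 48 h. Washed, MTT 0.4 mg/mL 60 min at 37°C, formazan dissolved in DMSO, OD595 read. Each concentration in triplicate with six growth controls; %cytotoxicity corrected for compound-in-medium and medium-only blanks.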

The subject of experiment [2] is Trypanosoma cruzi. Kind of experiment: Antitrypanosomatid activity against Trypanosoma cruzi Tulahuen 2 epimastigote form. It counts as functional, organism-based. The method, boiled down:
(§2)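 Epimastigotes grown at 28°C in BHI-tryptose with 5% fetal calf serum; 5-day stationary-phase cells inoculated at 1×10^6 cells/mL with compound added from DMSO stock (final DMSO ≤0.4%; control contains 0.4% DMSO). Growth followed by A600; at day 5 absorbance related to control across increasing concentrations; IC50 taken as concentration reducing absorbance ratio to 50%.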

Experiment [3] relates to Trypanosoma cruzi. Briefly: Antitrypanosomatid activity against Trypanosoma cruzi CL Brener epimastigote form. It is filed as functional, organism-based. Put shortly: as §2
Experiment [4] concerns J774. Briefly: Cytotoxicity against mouse J774 macrophage at 400 uM. It is filed as functional. Put shortly: as §1
Experiment [5] relates to Trypanosoma cruzi. Briefly: Antitrypanosomatid activity against Trypanosoma cruzi Y epimastigote form. It counts as functional, organism-based. Put shortly:
as §2

Experiment [6] relates to Trypanosoma cruzi. Briefly: Antitrypanosomatid activity against Trypanosoma cruzi Tulahuen 2 epimastigote form at 25 uM. It counts as functional. The following applies: read-out: GI. The method, boiled down:
(§3)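 Tulahuen 2 epimastigotes in BHI-tryptose plus 5% FCS at 28°C, inoculated at 1×10^6 cells/mL with compound (25 or 100 µM) from DMSO stock, final DMSO ≤0.4%. Growth over 5 days followed by A600; %GI computed from day-0 and day-5 absorbances of treated vs compound-free control cultures; mean of three experiments.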

Experiment [7] concerns Trypanosoma cruzi. Briefly: Antitrypanosomatid activity against Trypanosoma cruzi Tulahuen 2 epimastigote form at 100 uM. It counts as functional. Particulars: read-out: GI. The method, boiled down:
as §3

The test system of experiment [8] is Trypanosoma cruzi. Kind of experiment: Trypanocidal activity against Trypanosoma cruzi CL Brener trypomastigote form in mouse blood at 250 ug/mL. It counts as functional. The method, boiled down: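 Trypomastigotes taken from infected mouse blood; compound in DMSO diluted with PBS to 250 µg/mL, mixed with blood containing 10^6 parasites at 90/10 ratio, incubated 24 h at 4°C. Parasites counted by the Brener method under microscope; gentian violet positive and PBS negative controls.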

Experiment [9] concerns Trypanosoma cruzi. Briefly: Activity against Trypanosoma cruzi in BALB/c mouse at 30 mg/kg/day after 60 days. It counts as functional, organism-based. Put shortly: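 Male BALB/c mice (30 days old, 25-30 g) infected i.p. with 10^3 blood trypomastigotes; oral dosing began 10 days post-infection, 30 mg/kg/day as aqueous PBS solution for 10 days; groups of eight, PBS control group of 10. Mortality recorded daily, parasitemia weekly; anti-T. cruzi antibodies measured serologically (absorbance) at 30 and 60 days post-infection, groups compared by Wilcoxon test.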

For experiment [10], the system named is Leishmania amazonensis. Kind of experiment: Leishmanicidal activity against Leishmania amazonensis promastigote form at 100 ug/mL. It is filed as functional. Put shortly:
(§4)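 Promastigotes grown at 28°C in Schneider's medium with 20% FCS, seeded at 10^7 parasites/mL; compound dissolved in minimal DMSO or Tween 80 and diluted in Schneider's medium to a final 100 µg/mL. After 72 h at 28°C, parasites examined by inverted microscopy and compared with compound-free control.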

Experiment [11] concerns Leishmania infantum. Briefly: Leishmanicidal activity against Leishmania infantum promastigote form at 100 ug/mL. It counts as functional. Put shortly:
as §4

In experiment [12] the test system is J774. Kind of experiment: Cytotoxicity against mouse J774 macrophage at 4 uM. It counts as functional, cell-based. Put shortly:
as §1

For experiment [13], the system named is Leishmania braziliensis. Kind of experiment: Leishmanicidal activity against Leishmania braziliensis promastigote form at 100 ug/mL. It is filed as functional. Put shortly: as §4

Activity calls are given as the source filed them. No cut-off for these calls is given here.

Take `CC1(C)[N+]([O-])=c2ccc(/C=C/c3ccccc3)cc2=[N+]1[O-]`: the Activity was < 50% in [1] and “Toxic” in [4]. The IC50 in experiment [2] was found to be 3.4 µM; in experiment [3] it was 6 µM; in [5], 5 µM. In addition, the inhibition of growth at 25 µM in experiment [6] was 100%.
As for `Cc1n(O)c2ccc(/C=C/c3ccccc3)cc2[n+]1[O-]`, the inhibition of growth at 100 µM in [7] was found to be 15%. Moreover, the inhibition of growth at 25 µM in experiment [6] was determined as 19%.
Turning to `CC1(C)[N+]([O-])=c2ccc(/C=N/O)cc2=[N+]1[O-]`, the Activity in experiment [8] was 21%; in experiment [1], “Not toxic”; in [10] it was 100%; in experiment [11], 100%; in experiment [4], “Not toxic”; in experiment [12] it was “Not toxic”. In experiment [13], this molecule displayed an Activity of 100%. For the same molecule, the result in experiment [9] was Active. The IC50 was found to be 12.5 µM in [2], 14.5 µM in experiment [3] and 11.8 µM in experiment [5]. For the same molecule, the inhibition of growth at 25 µM in [6] was determined as 72%.
As for `Cc1n(O)c2ccccc2[n+]1[O-]`, the Activity is reported as 0% in [8] and 70% in [13]. In addition, the outcome in [10] and in experiment [11] was inactive. The inhibition of growth at 100 µM in experiment [7] worked out at 0%. In addition, the inhibition of growth at 25 µM in experiment [6] amounted to 0%.
For `CN(C)c1ccc(C(=C2C=CC(=[N+](C)C)C=C2)c2ccc(N(C)C)cc2)cc1.[Cl-]` [GENTIAN VIOLET], in experiment [8], the Activity came to 100%.
For `CC1(C)[N+]([O-])=c2ccc(Br)cc2=[N+]1[O-]`, the Activity in experiment [1] was < 50%; in experiment [4] it was “Toxic”. The values for the IC50 in [2], in experiment [3] and in experiment [5] were 8.3 µM, 12 µM and 13.8 µM, respectively. The inhibition of growth at 25 µM in [6] amounted to 77%.
Regarding `CCCCCCNC(=O)N/N=C/c1ccc2c(c1)=[N+]([O-])C(C)(C)[N+]=2[O-]`, the inhibition of growth at 25 µM in experiment [6] stood at 69%.
As to `CCOC(=O)COn1c(C)[n+]([O-])c2cc(/C=C/c3ccccc3)ccc21`, the inhibition of growth at 100 µM in experiment [7] stood at 11%. In addition, the inhibition of growth at 25 µM in experiment [6] came out at 8%.
With `CC1(C)[N+]([O-])=c2ccccc2=[N+]1[O-]`, the Activity is 10% in [8]; < 50% in experiment [1]; 100% in experiment [10]; 100% in [11]; “Toxic” in [4]; 100% in experiment [13]. In addition, the IC50 worked out at 4.3 µM in experiment [2], 9 µM in experiment [3] and 14 µM in experiment [5]. For the same molecule, the inhibition of growth at 25 µM in [6] turned out to be 87%.
As for `O=[N+]([O-])c1ccc2c(c1)[n+]([O-])c1n2CCOC1`, the inhibition of growth at 25 µM in experiment [6] was determined as 0%.
Take `O=C(Cn1ccnc1[N+](=O)[O-])NCc1ccccc1` [BENZNIDAZOLE]: the IC50 in [2] worked out at 8.5 µM; in experiment [3] it was 3.4 µM. In addition, the inhibition of growth at 25 µM in experiment [6] came to 92%.
`COc1ccc2c(c1)=[N+]([O-])C(C)(C)[N+]=2[O-]`: the Activity was 34% in experiment [8]; < 50% in experiment [1]; 70% in [10]; “Toxic” in [4]; 70% in experiment [13]. For the same molecule, the results for the IC50 in experiment [2], in experiment [3] and in [5] were 28.5 µM, 25 µM and 17 µM, respectively. Also, in experiment [11], the outcome was inactive. Moreover, in [6], the inhibition of growth at 25 µM came to 52%.
`O=[N+]([O-])c1ccc2c(c1)[n+]([O-])c1n2CCC1`: the inhibition of growth at 25 µM in experiment [6] worked out at 0%.
In the case of `CC1(C)[N+]([O-])=c2ccc(C3OCCO3)cc2=[N+]1[O-]`, the Activity in experiment [8] worked out at 28%; in [10], 100%; in [11], 100%; in experiment [4] it was 50%; in [13] it was 100%. Further, in experiment [9], the outcome was Active. The IC50 came out at 22.7 µM in experiment [2], 20 µM in [3] and 14 µM in [5]. The inhibition of growth at 25 µM in experiment [6] is 59%.
Turning to `O=[N+]([O-])c1ccc2c(c1)[n+]([O-])c1n2CCSC1`, the inhibition of growth at 25 µM in experiment [6] came out at 0%.
As for `Cc1ccc2c(c1)=[N+]([O-])C(C)(C)[N+]=2[O-]`, the Activity is 0% in [8]; < 50% in experiment [1]; 70% in experiment [10]; 70% in [11]; “Toxic” in experiment [4]; 70% in [13]. The IC50 in experiment [2] is 5.1 µM; in experiment [3], 13.5 µM; in experiment [5], 13 µM. Further, the inhibition of growth at 25 µM in experiment [6] came to 85%.
On to `COc1ccc2c(c1)[n+]([O-])c(C)n2O`, for which the Activity in experiment [8] is reported as 23%. Further, the result in experiment [10], in experiment [11] and in experiment [13] was inactive. The inhibition of growth at 100 µM in experiment [7] was 24%. In [6], the inhibition of growth at 25 µM came to 0%.
As to `CCOC(=O)COn1c(C)[n+]([O-])c2cc(C)ccc21`, the inhibition of growth at 100 µM in experiment [7] stood at 15%. Also, the inhibition of growth at 25 µM in experiment [6] came to 25%.
As for `CC1CS(=O)(=O)CCN1/N=C/c1ccc([N+](=O)[O-])o1` (stereo not drawn) [NIFURTIMOX], the inhibition of growth at 25 µM in [6] was 93%.
Regarding `Cc1n(O)c2ccc(Br)cc2[n+]1[O-]`, the inhibition of growth at 100 µM in experiment [7] is 18%. Also, the inhibition of growth at 25 µM in [6] is 0%.
The molecule `Cc1ccc2c(c1)[n+]([O-])c(C)n2O` had an Activity in experiment [8] of 0%. Moreover, the outcome in [10], in experiment [11] and in [13] was inactive. Besides, the inhibition of growth at 100 µM in experiment [7] is 0%. For the same molecule, the inhibition of growth at 25 µM in experiment [6] was 0%.
`CCOC(=O)COn1c(C)[n+]([O-])c2ccccc21`: the inhibition of growth at 100 µM in experiment [7] stood at 12%. The inhibition of growth at 25 µM in [6] came out at 1%.
For `CCOC(=O)c1[nH]c2ccc([N+](=O)[O-])cc2[n+]1[O-]`, the Activity in experiment [8] amounted to 0%. Further, the result in experiment [10], in experiment [11] and in experiment [13] was inactive.
`CCCCOC(=O)c1[nH]c2ccc([N+](=O)[O-])cc2[n+]1[O-]` had an Activity in [8] of 0%.
For the molecule `N=C(N)c1ccc(OCCCCCOc2ccc(C(=N)N)cc2)cc1` [PENTAMIDINE], the Activity in experiment [10], in [11] and in experiment [13] was 100% each time.
As for `O=[N+]([O-])c1ccc2c(c1)[n+]([O-])c1n2CCCC1`, in experiment [6], the inhibition of growth at 25 µM was 0%.
As to `Cc1n(O)c2ccc(Cl)cc2[n+]1[O-]`, the inhibition of growth at 100 µM in experiment [7] was 8%. The inhibition of growth at 25 µM in [6] is 0%.
Taken in the same sequence, the figures for `CCCCCOn1c(C)[n+]([O-])c2ccccc21` were 57% and 0%.
Consider `CCOC(=O)c1ccc2[nH]c(C(=O)OCC)[n+]([O-])c2c1`, for which the Activity in experiment [8] came out at 50%. For the same molecule, the outcome in [10], in [11] and in experiment [13] was inactive.
